ARFGAP1 inhibitor: inhibits rat ARF GTPase activating protein 1; AID 651572; Arfgap1-stimulated ARF1 GTP hydrolysis, GDP FP detection; 0.26% of 360,000 active; inhibition, % at 16.5 µM;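 active = inhibition above a per-plate limit, mean inhibition of low control wells plus 3 SD, cut at about 25% in these data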;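 note: 0% = DMSO wells with enzyme and 100% = wells lacking Arfgap1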
Target sequence (Q62848 1-136 limits assumed): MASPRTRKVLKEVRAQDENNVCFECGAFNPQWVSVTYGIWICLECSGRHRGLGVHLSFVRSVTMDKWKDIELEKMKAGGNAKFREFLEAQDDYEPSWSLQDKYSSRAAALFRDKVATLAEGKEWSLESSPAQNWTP
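System: truncated rat Arfgap1 GAP domain / Benchmarks: high control wells lacking Arfgap1, low control full reaction with DMSO / Times: compound-enzyme preincubation 20 min, reaction 120 min, detection 60 min, 25 °C / Repeats: one replicate per compound / Also added: human ARF1(Δ1-17)-GTP substrate / Measured by: Tracer-displacement fluorescence polarization with EDTA stop, 620/688 nm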
pPAFAH inh: inhibitors of human plasma PAF acetylhydrolase (pPAFAH). Q13093. recombinant pPAFAH, FP-rhodamine probe fluorescence polarization. inhibition, % at 3.39 µM. 1.5% of 330,000 active. AID 463082;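 active = inhibition above the mean inhibition across the screen plus 3 SD, cut at about 25% in these data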;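 note: inhibitors block binding of the rhodamine activity-based probe so polarization drops; 0% = enzyme with DMSO and 100% = wells lacking pPAFAH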
Target sequence (Q13093 whole entry, looked up): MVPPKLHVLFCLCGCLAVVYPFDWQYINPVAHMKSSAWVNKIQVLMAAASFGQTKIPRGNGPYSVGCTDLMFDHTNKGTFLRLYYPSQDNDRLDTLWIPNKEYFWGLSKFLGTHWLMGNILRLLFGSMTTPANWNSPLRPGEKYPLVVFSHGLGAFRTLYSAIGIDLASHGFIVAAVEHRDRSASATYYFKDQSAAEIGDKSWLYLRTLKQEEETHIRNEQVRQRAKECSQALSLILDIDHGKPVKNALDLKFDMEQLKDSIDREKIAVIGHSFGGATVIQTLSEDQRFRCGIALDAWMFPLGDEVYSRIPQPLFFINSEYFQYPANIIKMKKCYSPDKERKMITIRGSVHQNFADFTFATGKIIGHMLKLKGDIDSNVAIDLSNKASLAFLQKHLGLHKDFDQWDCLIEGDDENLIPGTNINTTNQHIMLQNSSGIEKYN
PAFAH1B3 inh: inhibitors of human PAFAH1B3; Q15102; recombinant PAFAH1B3, FP-rhodamine probe, fluorescence polarization; inhibition, % at 3.39 µM; 0.28% of 340,000 active; AID 492972;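 active = inhibition above the screen-wide average of all tested compounds plus 3 SD, cut at about 25% in these data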;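 note: 0% = enzyme with DMSO only and 100% = wells lacking PAFAH1B3 protein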
ASAP1 inh: ASAP1 ArfGAP inhibition; Q9ULH1; ASAP1-stimulated ARF1 GTP hydrolysis, GDP FP detection; inhibition, % at 16.5 µM; 0.19% of 360,000 active; AID 624377; in the data active = inhibition above about 25%;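 note: 0% = vehicle with enzyme and substrate and 100% = no enzyme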
PAFAH1B2 FP inh: blocks human PAF acetylhydrolase 1b catalytic subunit 2 | P68402 | recombinant PAFAH1B2, FP-rhodamine activity probe, fluorescence polarization | inhibition, % at 3.39 µM | 1.2% of 340,000 active | AID 492953;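 active = inhibition above the mean of all tested compounds plus 3 SD, cut at about 24% in these data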;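 note: 0% = enzyme with DMSO and 100% = wells lacking PAFAH1B2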
PAFAH2 FP inh: inhibitors of human PAFAH2; inhibition, % at 3.39 µM; 0.99% of 340,000 active; recombinant PAFAH2, FP-rhodamine activity probe, fluorescence polarization; AID 492956; Q99487;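 active = inhibition above the mean over all tested compounds plus 3 SD, cut at about 30% in these data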;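 note: inhibitors block probe labeling of enzyme so polarization drops; 0% = enzyme with DMSO and 100% = wells lacking PAFAH2 protein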
Active calls of the source: *; . = no result given. Rows were chosen to be rich in hits. Some 2.8% of all compounds tested hit in one or more screens of this group.

SMILES | ARFGAP1 inhibitor | pPAFAH inh | PAFAH1B3 inh | ASAP1 inh | PAFAH1B2 FP inh | PAFAH2 FP inh
CCCOc1ccc(C(CC(=O)O)NC(=O)C(c2ccccc2)c2ccccc2)cc1 (stereo unspecified) | -6.1 | 2.2 | 3.7 | -0.5 | 26.0* | 0.8
COc1ccc2ccccc2c1/C=N/N1C(=O)CSC1=S | -2.7 | 16.6 | -0.5 | 11.4 | 2.6 | 9.7
CCCc1nnc(NC(=O)C23CC4CC(CC(C4)C2)C3)s1 | 8.0 | . | 3.0 | -1.5 | 24.6* | 3.5
COC(=O)[C@@H](NC(=O)c1cc(COc2cncc(Cl)c2)on1)c1ccccc1 | 10.7 | 0.1 | 2.0 | -19.4 | 3.7 | -4.5
COC(=O)[C@H](CC(C)C)NC(=O)/C=C/[C@H]1O[C@@H](n2cc(C)c(=O)[nH]c2=O)C[C@@H]1O | -0.2 | . | . | 7.3 | . | .
Cc1cc(C)nc(SCc2ccc(C(=O)N/N=C/c3cccc(O)c3O)cc2)n1 | 5.9 | 32.2* | 36.9* | 6.8 | 21.1 | 0.2
Nc1ccc2c(c1)OC1(CCCCC1)O2 | -5.7 | . | -0.5 | -0.1 | 3.5 | 6.4
O=C(Nc1ccnn1C1CCN(CC(O)CO)CC1)C1CCCC1 (stereo unspecified) | 3.0 | . | 0.2 | -3.1 | -0.1 | 3.7
COc1ccc(/C=N/NC(=O)c2ccccc2F)cc1CN1CCN(c2ccc(F)cc2)CC1 | 1.2 | -0.1 | 13.1 | -11.7 | -5.9 | -3.7
CC(C)n1c(=O)c2ccccc2n1Cc1cn(Cc2cccnc2)nn1 | 2.9 | . | . | 3.5 | . | .
N#CC1=C(N)S[C@H](C(=O)C23CC4CC(CC(C4)C2)C3)[C@H]1c1ccncc1 | . | -0.8 | 2.8 | . | 28.4* | 7.5
COc1cc(C(=O)OCC(=O)Nc2ccc(F)cc2F)cc(OC)c1OC | -12.0 | -2.8 | 2.0 | 2.1 | 1.1 | 3.9
S=C(NC1CCCCCC1)NC1CCCC1 | 10.8 | -1.9 | 7.0 | 7.3 | 7.2 | -1.9
COc1ccc(-n2nc3c(c2NC(=O)c2ccc(Br)o2)CS(=O)(=O)C3)cc1 | 6.0 | 5.8 | 7.1 | -4.0 | 3.0 | -4.4
COc1ccc(OC)c(C(=O)Cn2cnc3ccccc3c2=O)c1 | 0.3 | 1.0 | 5.4 | 1.8 | 1.1 | 3.4
NC(Cc1c[nH]c2ccc(OCc3ccccc3)cc12)C(=O)O (stereo unspecified) | 13.0 | 25.9* | 9.0 | 8.2 | 12.5 | -0.6
CCNC(=S)NNC(=O)c1cc(-c2cccc(OCC)c2)nc2ccccc12 | -0.7 | 16.1 | -1.7 | 3.9 | 5.6 | -0.4
Cc1cccc(NC(=O)CSc2cc(C(=O)c3nccn3C)c3ccccc3n2)c1 | 7.3 | 2.8 | -4.1 | 3.3 | -0.7 | -0.1
CCCn1cnc2cc(NCc3ccc(Br)cc3)ccc21 | 2.3 | 10.2 | 5.7 | 2.9 | 36.9* | 1.4
COc1ccc(N(CC(=O)NCCc2ccccc2)C(=O)c2csnn2)cc1OC | -9.3 | 3.0 | 5.9 | -0.3 | 9.6 | 0.4
CCOc1ccc(NS(=O)(=O)c2ccc(OC)c(NC(=O)c3ccc4c(c3)OCCO4)c2)cc1 | 20.1 | 26.7* | -3.2 | 15.1 | -4.5 | -11.3
Cc1ccc(C(C)NC(=O)COC(=O)C2=COCCO2)cc1C (stereo unspecified) | 0.0 | 3.3 | -0.4 | -7.7 | 6.5 | 11.1
CC(OC(=O)C1=COCCO1)C(=O)Nc1ncc(Cl)cc1Cl (stereo unspecified) | -4.0 | . | -5.6 | -4.6 | 46.7* | 1.1
Cc1ccc(C(=O)NNc2cc(N3CCCC3)nc(N3CCCC3)n2)cc1 | . | 31.9* | . | . | . | .
COc1ccc(NC(=O)CSc2nnc(Cc3cccn3C)n2-c2ccc(C)cc2)cc1OC | -6.4 | 32.3* | 3.6 | -9.7 | 3.1 | 2.7
SMILES | ARFGAP1 inhibitor | pPAFAH inh | PAFAH1B3 inh | ASAP1 inh | PAFAH1B2 FP inh | PAFAH2 FP inh
Cc1cccc(OCCOC(=O)c2ccc(F)c(S(=O)(=O)N3CCOCC3)c2)c1 | -5.0 | 4.8 | 1.8 | -4.5 | 4.2 | 8.8
Cc1cc(NCCCn2ccnc2)n2nc(C)c(-c3ccccc3)c2n1 | -3.6 | -3.5 | 6.5 | -7.1 | 7.3 | -0.9
CCc1ccccc1NC(=S)NCCSc1ccc(Cl)cc1 | 0.1 | 30.7* | -2.5 | -3.0 | 36.7* | 4.0
Cc1c(NC(=O)C(C)OC(=O)c2ccc([N+](=O)[O-])s2)c(=O)n(-c2ccccc2)n1C (stereo unspecified) | 8.8 | 29.8* | 33.0* | 8.5 | 21.7 | 13.5
NC1=NC(=O)/C(=C\c2ccco2)S1 | -13.5 | 30.1* | 14.4 | -14.4 | 7.7 | 21.1
O=C(c1ccc(=O)[nH]n1)N1CCN(S(=O)(=O)c2cccc(F)c2)CC1 | 2.4 | . | 33.9* | -1.3 | 22.2 | 33.6*
COc1ccc(C(=O)OCC(=O)Nc2ccc(N3CCOCC3)cc2)cc1 | -5.7 | 8.1 | 0.5 | -5.8 | -1.3 | 17.3
CCC(=O)N1CCCC1(C)C(=O)Nc1ccc2scnc2c1 (stereo unspecified) | -5.6 | . | . | 12.2 | . | .
Cc1cccc(C(=O)O/N=C(\c2ccccc2)c2cccnc2)c1 | -3.3 | 30.0* | 3.2 | 0.1 | 13.8 | 71.7*
Cc1cc(NCCCn2ccnc2)n2nc(C)c(-c3ccc(Cl)cc3)c2n1 | 2.6 | 25.5* | 4.9 | -8.7 | 0.0 | 4.2
COC(=O)C(NC(=O)c1ccccc1Cl)(Nc1ncc(S(=O)(=O)c2ccc([N+](=O)[O-])cc2)s1)C(F)(F)F (stereo unspecified) | 6.2 | 1.9 | 6.2 | 0.2 | 25.7* | 2.3
O=C(CCCOc1ccccc1)N1CCN(S(=O)(=O)c2ccc(Cl)cc2)CC1 | -17.5 | 7.0 | 8.8 | -12.8 | 29.5* | 2.9
CCOC(=O)C1(C)CCN1C(=O)c1ccc(C(F)(F)F)cc1 (stereo unspecified) | -0.7 | . | . | -10.4 | . | .
O=C1C=C(O)c2c(O)cccc2C1=O | . | 26.6* | . | . | . | .
Cc1ccc(C)c(NC(=S)NCCSc2ccc(Cl)cc2)c1 | -9.3 | 2.6 | 1.1 | -16.3 | 37.2* | -4.7
COc1ccc(C)cc1C(=O)CCC(=O)N1CCN(c2ccccc2F)CC1 | -0.5 | . | 9.1 | -0.4 | 1.9 | -0.7
CCOC(=O)c1ccc(NC(=S)NNC(=O)c2cc(-c3cccnc3)nc3ccccc23)cc1 | 10.1 | 29.6* | 15.8 | 7.7 | 9.8 | 1.1
COc1cc(CCC(=O)OCC(=O)Nc2ccc(F)cc2F)cc(OC)c1OC | 6.3 | 7.2 | -3.5 | -15.4 | -0.9 | 1.6
Nc1[nH]c(C(=O)c2ccc(Br)cc2)c(-c2ccncc2)c1C(=O)NCCc1c[nH]c2ccccc12 | 15.2 | . | . | 0.8 | . | .
O=C(O)c1[nH]c2ccccc2c1C(c1cc(Cl)cc([N+](=O)[O-])c1O)c1c(C(=O)O)[nH]c2ccccc12 | -40.0 | 13.2 | 8.2 | -35.9 | 61.6* | 12.1
CC(=O)c1c2c3c(c(Br)ccc3n(C)c1=O)C(=O)c1ccccc1-2 | 9.7 | 28.9* | 13.5 | -12.0 | 3.4 | -4.2
CC(C)(C)c1[nH]nc2c1C(c1cccnc1)C(C#N)=C(N)O2 (stereo unspecified) | -1.0 | 3.2 | 7.3 | -11.8 | 6.0 | -4.4
CC(C(=O)O)N1C(=O)C2C3CC(C2C1=O)C1C(c2ccccc2)c2sc(=O)[nH]c2SC31 (stereo unspecified) | -1.6 | 1.2 | 1.1 | -25.4 | 55.3* | 3.0
CCN(CC)c1ccc(-c2nn3c(-c4ccccc4OC)nnc3s2)cc1 | . | 25.1* | -3.2 | . | 4.8 | -0.4
CNC(=O)C[C@H]1C(=O)N(c2ccccc2)C[C@@H]1CSC | -4.2 | . | . | -3.8 | . | .

Assay outcomes (PubChem)
